Data published in ChEMBL document CHEMBL1153011, “Mechanism of unusual formation of 3-(5-phenyl-3H-[1,2,4]dithiazol-3-yl)chromen-4-ones and 4-oxo-4H-chromene-3-carbothioic acid N-phenylamides and their antimicrobial evaluation” (2009).
≈ marks a conversion by molar mass, not a printed value. Calls of active or inactive are those of the source. The calls are words filed in the database; no cut-off is given here.

Assays:
Shigella flexneri [1] = test: Antibacterial activity against Shigella flexneri MTCC 1457 after overnight incubation by broth dilution method; assay type: functional
In short: (§1)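 Bacteria grown at 37 °C on nutrient agar. Compounds dissolved in DMSO (1/10) and tested in twofold serial dilutions in Mueller Hinton broth in tubes. Inoculum was a McFarland-standardized suspension, final 5 × 10^5 CFU/ml, with growth and sterility control tubes. Incubation overnight at 37 °C. MIC read by OD600 as the lowest concentration with no turbidity. DMSO negative control; chloramphenicol and ciprofloxacin positive controls.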

Staphylococcus aureus [2] = test: Antibacterial activity against Staphylococcus aureus MTCC 740 after overnight incubation by broth dilution method; assay type: functional; in short: as §1
Pseudomonas aeruginosa [3] = test: Antibacterial activity against Pseudomonas aeruginosa MTCC 741 after overnight incubation by broth dilution method; assay type: functional; in short: as §1
Escherichia coli [4] = test: Antibacterial activity against Escherichia coli MTCC 119 after overnight incubation by broth dilution method; assay type: functional; in short: as §1
Pseudomonas aeruginosa [5] = test: Antibacterial activity against Pseudomonas aeruginosa MTCC 741 at 5 x 10^-5 ug/ml after 24 hrs by disk diffusion assay; assay type: functional, organism-based
In short: (§2)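 Disk diffusion. 100 µl of 4-h nutrient-broth cultures spread on Mueller Hinton agar. Compounds in DMSO (1/10) applied to 8 mm paper disks. After 24 h at 37 °C, growth-inhibition zone diameter measured. DMSO negative control; chloramphenicol and ciprofloxacin positive controls.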

Staphylococcus aureus [6] = test: Antibacterial activity against Staphylococcus aureus MTCC 740 at 1 x 10^-4 ug/ml after 24 hrs by disk diffusion assay; assay type: functional; settings: MTCC 740, 24 h, read-out: GI; in short: as §2
Candida tropicalis = test: Antifungal activity against Candida tropicalis MTCC 230 after 24 to 72 hrs by broth dilution method; assay type: functional
In short: (§3)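 Fungi grown at 25 °C on Sabouraud dextrose agar. Compounds dissolved in DMSO (1/10) and tested at several concentrations in Sabouraud dextrose broth in tubes. Conidial suspension at final 1 × 10^5 CFU/ml, with growth and sterility control tubes. […] DMSO negative control; fluconazole positive control.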

Pseudomonas aeruginosa [7] = test: Antibacterial activity against Pseudomonas aeruginosa MTCC 741 at 1 x 10^-4 ug/ml after 24 hrs by disk diffusion assay; assay type: functional, organism-based; in short: as §2
Shigella flexneri [8] = test: Antibacterial activity against Shigella flexneri MTCC 1457 at 5 x 10^-5 ug/ml after 24 hrs by disk diffusion assay; assay type: functional; settings: MTCC 1457, 24 h, read-out: GI; in short: as §2
Pseudomonas aeruginosa [9] = test: Antibacterial activity against Pseudomonas aeruginosa MTCC 741 at 2.5 x 10^-5 ug/ml after 24 hrs by disk diffusion assay; assay type: functional, organism-based; in short: as §2
Aspergillus niger = test: Antifungal activity against Aspergillus niger MTCC 281 after 24 to 72 hrs by broth dilution method; assay type: functional; in short: as §3
Escherichia coli [10] = test: Antibacterial activity against Escherichia coli MTCC 119 at 1 x 10^-4 ug/ml after 24 hrs by disk diffusion assay; assay type: functional; settings: MTCC 119, 24 h, read-out: GI; in short: as §2
Shigella flexneri [11] = test: Antibacterial activity against Shigella flexneri MTCC 1457 at 1 x 10^-4 ug/ml after 24 hrs by disk diffusion assay; assay type: functional; settings: MTCC 1457, 24 h, read-out: GI; in short: as §2
Escherichia coli [12] = test: Antibacterial activity against Escherichia coli MTCC 119 at 5 x 10^-5 ug/ml after 24 hrs by disk diffusion assay; assay type: functional; settings: MTCC 119, 24 h, read-out: GI; in short: as §2
Candida albicans = test: Antifungal activity against Candida albicans MTCC 227 after 24 to 72 hrs by broth dilution method; assay type: functional; in short: as §3
Staphylococcus aureus [13] = test: Antibacterial activity against Staphylococcus aureus MTCC 740 at 5 x 10^-5 ug/ml after 24 hrs by disk diffusion assay; assay type: functional; settings: MTCC 740, 24 h, read-out: GI; in short: as §2
Staphylococcus aureus [14] = test: Antibacterial activity against Staphylococcus aureus MTCC 740 at 2.5 x 10^-5 ug/ml after 24 hrs by disk diffusion assay; assay type: functional; settings: MTCC 740, 24 h, read-out: GI; in short: as §2
Escherichia coli [15] = test: Antibacterial activity against Escherichia coli MTCC 119 at 2.5 x 10^-5 ug/ml after 24 hrs by disk diffusion assay; assay type: functional; settings: MTCC 119, 24 h, read-out: GI; in short: as §2
Geotrichum candidum = test: Antifungal activity against Geotrichum candidum MTCC 3993 after 24 to 72 hrs by broth dilution method; assay type: functional; in short: as §3
Shigella flexneri [16] = test: Antibacterial activity against Shigella flexneri MTCC 1457 at 2.5 x 10^-5 ug/ml after 24 hrs by disk diffusion assay; assay type: functional; settings: MTCC 1457, 24 h, read-out: GI; in short: as §2

| Compound | MIC (Shigella flexneri [1]) [µg/mL] | MIC (Staphylococcus aureus [2]) [µg/mL] | MIC (Pseudomonas aeruginosa [3]) | MIC (Escherichia coli [4]) [µg/mL] | growth inhibition (GI) (Pseudomonas aeruginosa [5]) | inhibition of growth at 0.0001 µg/mL (Staphylococcus aureus [6]) [%] | MIC (Candida tropicalis) [µg/mL] | growth inhibition (GI) (Pseudomonas aeruginosa [7]) | inhibition of growth at 50 pg/mL (Shigella flexneri [8]) [%] | growth inhibition (GI) (Pseudomonas aeruginosa [9]) | MIC (Aspergillus niger) [µg/mL] | inhibition of growth at 0.0001 µg/mL (Escherichia coli [10]) [%] | inhibition of growth at 0.0001 µg/mL (Shigella flexneri [11]) [%] | inhibition of growth at 50 pg/mL (Escherichia coli [12]) [%] | MIC (Candida albicans) [µg/mL] | inhibition of growth at 50 pg/mL (Staphylococcus aureus [13]) [%] | inhibition of growth at 25 pg/mL (Staphylococcus aureus [14]) [%] | inhibition of growth at 25 pg/mL (Escherichia coli [15]) [%] | MIC (Geotrichum candidum) [µg/mL] | inhibition of growth at 25 pg/mL (Shigella flexneri [16]) [%] |
| --- | --- | --- | --- | --- | --- | --- | --- | --- | --- | --- | --- | --- | --- | --- | --- | --- | --- | --- | --- | --- |
| O=C(N[C@H](CO)[C@H](O)c1ccc([N+](=O)[O-])cc1)C(Cl)Cl [CHLORAMPHENICOL] | 5.6 (≈ 17.3 µM) | 13.6 (≈ 42.1 µM) | 2.7 µg/mL (≈ 8.36 µM) | 2.5 (≈ 7.74 µM) |  |  |  |  |  |  |  |  |  |  |  |  |  |  |  |  |
| O=c1c(C(=S)Nc2ccccc2)coc2cc(Cl)ccc12 | 96 (≈ 304 µM) | 125 (≈ 396 µM) | inactive | 115 (≈ 364 µM) | inactive | 81 | 60 (≈ 190 µM) | inactive | 52.2 | inactive | 80 (≈ 253 µM) | 87.6 | 100 | 42.6 | 60 (≈ 190 µM) | 43.6 |  |  |  |  |
| O=c1c(C(=S)Nc2ccccc2)coc2ccccc12 | 92 (≈ 327 µM) | 70 (≈ 249 µM) | inactive | 62 (≈ 220 µM) | inactive | 100 |  | inactive | 55.3 | inactive | 90 (≈ 320 µM) | 100 | 100 | 85.5 |  | 76.2 | 35.6 | 38.5 |  |  |
| O=c1c(C(=S)Nc2ccccc2)coc2ccc(F)cc12 |  |  | inactive | 68 (≈ 227 µM) | inactive |  |  | inactive |  | inactive | 120 (≈ 401 µM) | 100 |  | 73.8 |  |  |  |  |  |  |
| OC(Cn1cncn1)(Cn1cncn1)c1ccc(F)cc1F [FLUCONAZOLE] |  |  |  |  |  |  | 25 (≈ 81.6 µM) |  |  |  | 49 (≈ 160 µM) |  |  |  | 24 (≈ 78.4 µM) |  |  |  | 9 (≈ 29.4 µM) |  |
| O=c1c(C2N=C(c3ccccc3)SS2)coc2ccc(F)cc12 (stereo unspecified) | 80 (≈ 233 µM) | 205 (≈ 597 µM) | inactive | 120 (≈ 349 µM) | inactive | 48.8 | 42 (≈ 122 µM) | inactive | 62.3 | inactive | 50 (≈ 146 µM) | 80.9 | 100 | 12.3 | 30 (≈ 87.4 µM) | 23.9 |  |  | 32 (≈ 93.2 µM) | 28.4 |
